Results of several laboratories.
Lines come from different studies, so protocols differ.
Observed: metabolic stability

| SMILES | system | conditions | half-life |
| --- | --- | --- | --- |
| O=c1ccc2cc(O)ccc2o1 | mouse, liver microsomes | 20 µM | 8.22 min |
| O=C1CCC(N2Cc3cc(Nc4noc5cc(F)ccc45)ccc3C2=O)C(=O)N1 (centres unmarked) | CD-1 mouse, hepatocytes |  | > 216 min |
| CC1(CN)CCN(c2cnc3c(Sc4ccncc4Cl)n[nH]c3n2)CC1 | mouse, liver microsomes |  | 630 min |
| CC(C)Oc1ccc(S(=O)(=O)c2ccc(Oc3cc(OCC(N)=O)c(C(=O)C(Cl)Cl)cc3[N+](=O)[O-])cc2)cc1 | mouse, liver microsomes | 20 µM | 7.2 min |
| CCOc1ccc2ccc(=O)oc2c1 | male CD-1 mouse, hepatocytes | 1 µM | < 15 min |
| O=c1ccc2ccc(O)cc2o1 | mouse, liver microsomes |  | 2 min |
| O=C(c1ccc(F)cc1)C1CCN(CCn2c(=O)[nH]c3ccccc3c2=O)CC1 | mouse, liver microsomes |  | 22.8 min |
| O=C(O)Cc1ccccc1Nc1c(Cl)cccc1Cl | mouse, liver microsomes |  | 60.8 min |
